The test system of the test is Trypanosoma brucei brucei. The experiment in a line: Antitrypanosomal activity against bloodstream form of Trypanosoma brucei brucei 427 after 48 hrs by Alamar Blue staining based fluorescence assay. Type of test: functional, organism-based. As to conditions: Trypanosoma brucei, 427, 48 h. In outline:
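Starting inoculum 2×10³ bloodstream-form parasites per well in HMI-9 with 10% FBS, exposed to two-fold serial drug dilutions for 48 h at 37°C, 5% CO₂. Alamar Blue then added, with a further 4 h incubation. Fluorescence read at Ex 544/Em 590. Each plate included drug-free parasite wells and parasite-free, drug-free wells. IC₅₀ from three biological replicates, each the mean of three technical replicates.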
In general terms: Alamar Blue is a resazurin reagent that responds to reducing activity.

Usually IC50 stands for the concentration that inhibits the measured activity by half.

`C#CCN(CCCN(C)C)CCc1cc(OC)c(Br)cc1Br`: the IC50 was more than 8 µM.
Next, `CN(C)CCCNCc1cc(Br)c(O)c(Br)c1`: more than 8 µM.
Next, `COc1c(Br)cc(CNCCCN(C)C)cc1Br`: more than 8 µM; `CN(C)CCCNCc1cccc(O)c1`: more than 8 µM.
Next, `CN(C)CCCNCc1ccc(O)cc1`: more than 8 µM; `COc1cccc(CNCCCN(C)C)c1`: more than 8 µM; `COc1ccc(CNCCCN(C)C)cc1`: more than 8 µM.
For `COc1cc(CCNCCCN(C)C)c(Br)cc1Br`, half-maximal inhibition (IC50) was put at 0.3 µM.
Turning to `COc1ccc(Br)c(CCNCCCN(C)C)c1Br`, the IC50 amounted to 4 µM.
Next, `COc1ccc(CCNCCCN(C)C)cc1Br`: more than 8 µM.
Next, `COc1ccc(Br)cc1CCNCCCN(C)C`: more than 8 µM; `COc1cccc(CCNCCCN(C)C)c1`: more than 8 µM; `COc1cc(CCN(CCCN(C)C)C(C)=O)c(Br)cc1Br`: more than 8 µM.
The figure for `COc1cc(CCNCCCN)c(Br)cc1Br` is 2 µM; for `COc1cc(CCNCCCO)c(Br)cc1Br` it is more than 8 µM; for `C#CCNCCc1cc(OC)c(Br)cc1Br` it is more than 8 µM.
Compound `C#CCCNCCc1cc(OC)c(Br)cc1Br` had an IC50 of more than 8 µM.
The figure for `COc1cc(CCN2CCCC2)c(Br)cc1Br` is more than 8 µM; for `CN(C)CCCNCCc1ccc2ccccc2c1` it is 4 µM.
The figure for `CN(C)CCCNCCc1cccs1` is more than 8 µM; for `CN(C)CCCNC1Cc2ccccc2C1` it is more than 8 µM; for `CN(C)CCCNCCc1ccccc1Br` it is more than 8 µM.
Next, `CN(C)CCCNCCc1cccc(Br)c1`: more than 8 µM.
With `CN(C)CCCNCCc1ccc(Br)cc1`, the IC50 was more than 8 µM.
The figure for `CN(C)CCCNCCc1ccccc1F` is more than 8 µM.
In turn, `CN(C)CCCNCCc1cccc(F)c1` yielded a 50% inhibitory concentration (IC50) of more than 8 µM.
`CN(C)CCCNCCc1ccc(F)cc1` had an IC50 of more than 8 µM.
The figure for `CN(C)CCCNCCc1ccccc1Cl` is more than 8 µM; for `CN(C)CCCNCCc1cccc(Cl)c1` it is 0.7 µM; for `CN(C)CCCNCCc1ccc(Cl)cc1` it is more than 8 µM.
The figure for `COc1ccc(CCNCCCN(C)C)cc1Cl` is more than 8 µM; for `CN(C)CCCNCCc1ccc(Cl)c(Cl)c1` it is more than 8 µM; for `CN(C)CCCNCCc1ccc(Cl)cc1Cl` it is more than 8 µM.
`CN(C)CCCNCCc1c(Cl)cccc1Cl` gave an IC50 of more than 8 µM.
The compound `CN(C)CCCNCCc1c(F)cccc1Cl` displayed an IC50 of more than 8 µM.
The figure for `CN(C)CCCNCCc1cccc(C(F)(F)F)c1` is 0.5 µM; for `CN(C)CCCNCc1c(Br)cc(Br)c(O)c1Br` it is more than 8 µM.
Next, `COc1c(Br)cc(Br)c(CNCCCN(C)C)c1Br`: more than 8 µM; `CN(C)CCCNCc1cc(O)c(Br)cc1Br`: 2.2 µM; `COc1cc(CNCCCN(C)C)c(Br)cc1Br`: 4.6 µM.

The values above are taken from ChEMBL document CHEMBL3112575, “N¹,N¹-Dimethyl-N³-(3-(trifluoromethyl)phenethyl)propane-1,3-diamine, a new lead for the treatment of human African trypanosomiasis” (Eur J Med Chem, 2014).
